Results published in ChEMBL document CHEMBL1250442, “Inhibiting gene expression at transcription start sites in chromosomal DNA with antigene RNAs” (Nat Chem Biol, 2005).
Active and inactive are the calls of the source. No cut-off for these calls is given here.

Key:
T47D [1] = test: Inhibition of PR-B gene expression in human T47D cells at 25 nM by syber green assay; type: functional
Summary of the method: (§1)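 T47D cells plated at 80,000/well without antibiotics two days before Oligofectamine transfection with agRNA duplex (25 or 100 nM final); medium changed at 24 h, harvest day 5 unless stated otherwise. TRIzol total RNA; PR mRNA by real-time PCR with SYBR Green: 50 °C 2 min, 95 °C 10 min, 40 cycles 95 °C 15 s/60 °C 1 min.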

T47D [2] = test: Inhibition of PR-A gene expression in human T47D cells at 25 nM by syber green assay in presence of 10 nM estradiol; type: functional, cell-based
T47D [3] = test: Inhibition of PR-A gene expression in human T47D cells at 25 nM by syber green assay; type: functional; summary of the method: as §1
T47D [4] = test: Inhibition of PR-A mRNA gene expression in human T47D cells at 100 nM by syber green assay; type: functional; summary of the method: as §1
T47D [5] = test: Inhibition of PR-B mRNA gene expression in human T47D cells at 100 nM by syber green assay; type: functional
Summary of the method: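 T47D cells in RPMI-1640 with 10% FBS, NEAA, insulin, 37 °C, 5% CO2. Plated two days before transfection without antibiotics. Oligofectamine-mediated duplex RNA transfection at 100 nM final, medium changed at 24 h, harvest five days post-transfection. Total RNA extracted with TRIzol. hPR mRNA quantified by SYBR Green qPCR: 50 °C 2 min, 95 °C 10 min, then 40 cycles of 95 °C 15 s / 60 °C 1 min.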

T47D [6] = test: Inhibition of PR-B gene expression in human T47D cells at 25 nM by syber green assay in presence of 10 nM estradiol; type: functional, cell-based

Cc1cn(CC(=O)N(CCNC(=O)CN(CCNC(=O)CN(CCNC(=O)CN(CCNC(=O)CN(CCNC(=O)CN(CCNC(=O)CN(CCNC(=O)CN(CCNC(=O)CN(CCNC(=O)CN(CCNC(=O)CN(CCNC(=O)CN(CCNC(=O)CN(CCNC(=O)CN(CCNC(=O)CN(CCNC(=O)CN(CCNC(=O)CN(CCNC(=O)CN(CCNC(=O)CN(CCNC(=O)CN(CCNC(=O)CN)C(=O)Cn2cnc3c(=O)[nH]c(N)nc32)C(=O)Cn2ccc(=O)[nH]c2=O)C(=O)Cn2ccc(=O)[nH]c2=O)C(=O)Cn2cnc3c(=O)[nH]c(N)nc32)C(=O)Cn2ccc(=O)[nH]c2=O)C(=O)Cn2ccc(=O)[nH]c2=O)C(=O)Cn2cnc3c(N)ncnc32)C(=O)Cn2cnc3c(=O)[nH]c(N)nc32)C(=O)Cn2cnc3c(N)ncnc32)C(=O)Cn2cnc3c(N)ncnc32)C(=O)Cn2cnc3c(N)ncnc32)C(=O)Cn2cnc3c(=O)[nH]c(N)nc32)C(=O)Cn2ccc(N)nc2=O)C(=O)Cn2ccc(=O)[nH]c2=O)C(=O)Cn2cnc3c(=O)[nH]c(N)nc32)C(=O)Cn2ccc(=O)[nH]c2=O)C(=O)Cn2ccc(N)nc2=O)C(=O)Cn2ccc(=O)[nH]c2=O)C(=O)Cn2cnc3c(=O)[nH]c(N)nc32)CC(=O)NCCN(CC(=O)NCC(=O)O)C(=O)Cn2cc(C)c(=O)[nH]c2=O)c(=O)[nH]c1=O
inhibition at 0.025 µM (T47D [1]): < 20% | inhibition (T47D [2]): Active | inhibition at 0.025 µM (T47D [3]): < 20% | inhibition at 0.1 µM (T47D [4]): < 20% | inhibition at 0.1 µM (T47D [5]): < 20% | inhibition (T47D [6]): Active

Cc1cn(CC(=O)N(CCNC(=O)CN(CCNC(=O)CN(CCNC(=O)CN(CCNC(=O)CN(CCNC(=O)CN(CCNC(=O)CN(CCNC(=O)CN(CCNC(=O)CN(CCNC(=O)CN(CCNC(=O)CN(CCNC(=O)CN(CCNC(=O)CN(CCNC(=O)CN(CCNC(=O)CN(CCNC(=O)CN(CCNC(=O)CN(CCNC(=O)CN(CCNC(=O)CN(CCNC(=O)CN(CCNC(=O)CN)C(=O)Cn2cnc3c(=O)[nH]c(N)nc32)C(=O)Cn2cnc3c(=O)[nH]c(N)nc32)C(=O)Cn2ccc(N)nc2=O)C(=O)Cn2cnc3c(=O)[nH]c(N)nc32)C(=O)Cn2ccc(=O)[nH]c2=O)C(=O)Cn2ccc(=O)[nH]c2=O)C(=O)Cn2cnc3c(=O)[nH]c(N)nc32)C(=O)Cn2ccc(=O)[nH]c2=O)C(=O)Cn2ccc(=O)[nH]c2=O)C(=O)Cn2cnc3c(N)ncnc32)C(=O)Cn2cnc3c(=O)[nH]c(N)nc32)C(=O)Cn2cnc3c(N)ncnc32)C(=O)Cn2cnc3c(N)ncnc32)C(=O)Cn2cnc3c(N)ncnc32)C(=O)Cn2cnc3c(=O)[nH]c(N)nc32)C(=O)Cn2ccc(N)nc2=O)C(=O)Cn2ccc(=O)[nH]c2=O)C(=O)Cn2cnc3c(=O)[nH]c(N)nc32)C(=O)Cn2ccc(=O)[nH]c2=O)CC(=O)NCCN(CC(=O)NCC(=O)O)C(=O)Cn2cc(C)c(=O)[nH]c2=O)c(=O)[nH]c1=O
inhibition at 0.025 µM (T47D [1]): < 20% | inhibition (T47D [2]): Active | inhibition at 0.025 µM (T47D [3]): < 20% | inhibition at 0.1 µM (T47D [4]): < 20% | inhibition at 0.1 µM (T47D [5]): < 20% | inhibition (T47D [6]): Active

Cc1cn(CC(=O)N(CCNC(=O)CN(CCNC(=O)CN(CCNC(=O)CN(CCNC(=O)CN(CCNC(=O)CN(CCNC(=O)CN(CCNC(=O)CN(CCNC(=O)CN(CCNC(=O)CN(CCNC(=O)CN(CCNC(=O)CN(CCNC(=O)CN(CCNC(=O)CN(CCNC(=O)CN(CCNC(=O)CN(CCNC(=O)CN(CCNC(=O)CN(CCNC(=O)CN(CCNC(=O)CN(CCNC(=O)CN)C(=O)Cn2cnc3c(=O)[nH]c(N)nc32)C(=O)Cn2cnc3c(=O)[nH]c(N)nc32)C(=O)Cn2cnc3c(=O)[nH]c(N)nc32)C(=O)Cn2ccc(N)nc2=O)C(=O)Cn2ccc(N)nc2=O)C(=O)Cn2ccc(=O)[nH]c2=O)C(=O)Cn2ccc(N)nc2=O)C(=O)Cn2ccc(N)nc2=O)C(=O)Cn2ccc(N)nc2=O)C(=O)Cn2ccc(=O)[nH]c2=O)C(=O)Cn2cnc3c(N)ncnc32)C(=O)Cn2cnc3c(=O)[nH]c(N)nc32)C(=O)Cn2cnc3c(N)ncnc32)C(=O)Cn2cnc3c(=O)[nH]c(N)nc32)C(=O)Cn2cnc3c(=O)[nH]c(N)nc32)C(=O)Cn2cnc3c(N)ncnc32)C(=O)Cn2cnc3c(=O)[nH]c(N)nc32)C(=O)Cn2cnc3c(=O)[nH]c(N)nc32)C(=O)Cn2cnc3c(N)ncnc32)CC(=O)NCCN(CC(=O)NCC(=O)O)C(=O)Cn2cc(C)c(=O)[nH]c2=O)c(=O)[nH]c1=O
inhibition at 0.025 µM (T47D [1]): < 20% | inhibition (T47D [2]): Active | inhibition at 0.025 µM (T47D [3]): < 20% | inhibition at 0.1 µM (T47D [4]): < 20% | inhibition at 0.1 µM (T47D [5]): < 20% | inhibition (T47D [6]): Active

Cc1cn(CC(=O)N(CCNC(=O)CN(CCNC(=O)CN(CCNC(=O)CN(CCNC(=O)CN(CCNC(=O)CN(CCNC(=O)CN(CCNC(=O)CN(CCNC(=O)CN(CCNC(=O)CN(CCNC(=O)CN(CCNC(=O)CN(CCNC(=O)CN(CCNC(=O)CN(CCNC(=O)CN(CCNC(=O)CN(CCNC(=O)CN(CCNC(=O)CN(CCNC(=O)CN(CCNC(=O)CN(CCNC(=O)CN(CCNC(=O)CN)C(=O)Cn2ccc(=O)[nH]c2=O)C(=O)Cn2ccc(N)nc2=O)C(=O)Cn2ccc(=O)[nH]c2=O)C(=O)Cn2cnc3c(=O)[nH]c(N)nc32)C(=O)Cn2cnc3c(=O)[nH]c(N)nc32)C(=O)Cn2ccc(N)nc2=O)C(=O)Cn2ccc(N)nc2=O)C(=O)Cn2cnc3c(N)ncnc32)C(=O)Cn2cnc3c(=O)[nH]c(N)nc32)C(=O)Cn2ccc(=O)[nH]c2=O)C(=O)Cn2ccc(N)nc2=O)C(=O)Cn2ccc(N)nc2=O)C(=O)Cn2cnc3c(N)ncnc32)C(=O)Cn2ccc(N)nc2=O)C(=O)Cn2cnc3c(N)ncnc32)C(=O)Cn2cnc3c(=O)[nH]c(N)nc32)C(=O)Cn2ccc(N)nc2=O)C(=O)Cn2ccc(=O)[nH]c2=O)C(=O)Cn2cnc3c(=O)[nH]c(N)nc32)C(=O)Cn2cc(C)c(=O)[nH]c2=O)CC(=O)O)c(=O)[nH]c1=O
inhibition at 0.025 µM (T47D [1]): 50% | inhibition (T47D [2]): Active | inhibition at 0.025 µM (T47D [3]): 38% | inhibition at 0.1 µM (T47D [4]): 97% | inhibition at 0.1 µM (T47D [5]): 100% | inhibition (T47D [6]): Active

Cc1cn(CC(=O)N(CCNC(=O)CN(CCNC(=O)CN(CCNC(=O)CN(CCNC(=O)CN(CCNC(=O)CN(CCNC(=O)CN(CCNC(=O)CN(CCNC(=O)CN(CCNC(=O)CN(CCNC(=O)CN(CCNC(=O)CN(CCNC(=O)CN(CCNC(=O)CN(CCNC(=O)CN(CCNC(=O)CN(CCNC(=O)CN(CCNC(=O)CN(CCNC(=O)CN(CCNC(=O)CN(CCNC(=O)CN)C(=O)Cn2ccc(=O)[nH]c2=O)C(=O)Cn2ccc(N)nc2=O)C(=O)Cn2ccc(N)nc2=O)C(=O)Cn2ccc(N)nc2=O)C(=O)Cn2ccc(=O)[nH]c2=O)C(=O)Cn2cnc3c(N)ncnc32)C(=O)Cn2cnc3c(=O)[nH]c(N)nc32)C(=O)Cn2cnc3c(N)ncnc32)C(=O)Cn2cnc3c(=O)[nH]c(N)nc32)C(=O)Cn2cnc3c(=O)[nH]c(N)nc32)C(=O)Cn2cnc3c(N)ncnc32)C(=O)Cn2cnc3c(=O)[nH]c(N)nc32)C(=O)Cn2cnc3c(=O)[nH]c(N)nc32)C(=O)Cn2cnc3c(N)ncnc32)C(=O)Cn2cnc3c(=O)[nH]c(N)nc32)C(=O)Cn2cnc3c(=O)[nH]c(N)nc32)C(=O)Cn2ccc(N)nc2=O)C(=O)Cn2cnc3c(=O)[nH]c(N)nc32)C(=O)Cn2ccc(=O)[nH]c2=O)CC(=O)NCCN(CC(=O)NCC(=O)O)C(=O)Cn2cc(C)c(=O)[nH]c2=O)c(=O)[nH]c1=O
inhibition at 0.025 µM (T47D [1]): < 20% | inhibition (T47D [2]): Active | inhibition at 0.025 µM (T47D [3]): < 20% | inhibition at 0.1 µM (T47D [4]): 41% | inhibition at 0.1 µM (T47D [5]): 48% | inhibition (T47D [6]): Active

Cc1cn(CC(=O)N(CCNC(=O)CN(CCNC(=O)CN(CCNC(=O)CN(CCNC(=O)CN(CCNC(=O)CN(CCNC(=O)CN(CCNC(=O)CN(CCNC(=O)CN(CCNC(=O)CN(CCNC(=O)CN(CCNC(=O)CN(CCNC(=O)CN(CCNC(=O)CN(CCNC(=O)CN(CCNC(=O)CN(CCNC(=O)CN(CCNC(=O)CN(CCNC(=O)CN(CCNC(=O)CN(CCNC(=O)CN)C(=O)Cn2cnc3c(N)ncnc32)C(=O)Cn2cnc3c(=O)[nH]c(N)nc32)C(=O)Cn2ccc(N)nc2=O)C(=O)Cn2ccc(=O)[nH]c2=O)C(=O)Cn2cnc3c(=O)[nH]c(N)nc32)C(=O)Cn2ccc(=O)[nH]c2=O)C(=O)Cn2ccc(N)nc2=O)C(=O)Cn2ccc(=O)[nH]c2=O)C(=O)Cn2cnc3c(=O)[nH]c(N)nc32)C(=O)Cn2cnc3c(=O)[nH]c(N)nc32)C(=O)Cn2ccc(N)nc2=O)C(=O)Cn2ccc(N)nc2=O)C(=O)Cn2cnc3c(N)ncnc32)C(=O)Cn2cnc3c(=O)[nH]c(N)nc32)C(=O)Cn2ccc(=O)[nH]c2=O)C(=O)Cn2ccc(N)nc2=O)C(=O)Cn2ccc(N)nc2=O)C(=O)Cn2cnc3c(N)ncnc32)C(=O)Cn2ccc(N)nc2=O)CC(=O)NCCN(CC(=O)NCC(=O)O)C(=O)Cn2cc(C)c(=O)[nH]c2=O)c(=O)[nH]c1=O
inhibition at 0.025 µM (T47D [1]): 40% | inhibition (T47D [2]): Active | inhibition at 0.025 µM (T47D [3]): 34% | inhibition at 0.1 µM (T47D [4]): 63% | inhibition at 0.1 µM (T47D [5]): 87% | inhibition (T47D [6]): Active
